Measured values reported in ChEMBL document CHEMBL4196201, “Discovery of N-(4-{[5-Fluoro-7-(2-methoxyethoxy)quinazolin-4-yl]amino}phenyl)-2-[4-(propan-2-yl)-1 H-1,2,3-triazol-1-yl]acetamide (AZD3229), a Potent Pan-KIT Mutant Inhibitor for the Treatment of Gastrointestinal Stromal Tumors” (J Med Chem, 2018).

Tests used:
[1] = Cytotoxicity in mouse parental BA/F3 cells incubated for 72 hrs by MTS assay; format: cell-based, BaF3
[2] = molecular target: Platelet-derived growth factor receptor beta (Homo sapiens) (UniProt P09619); assay: Inhibition of TEL-fused PDGFRbeta (unknown origin) transfected in mouse BA/F3 cells assessed as inhibition of cell growth incubated for 72 hrs by MTS assay; format: cell-based
Chain of Platelet-derived growth factor receptor beta (Homo sapiens) (P09619 whole entry, the tested form may be a part): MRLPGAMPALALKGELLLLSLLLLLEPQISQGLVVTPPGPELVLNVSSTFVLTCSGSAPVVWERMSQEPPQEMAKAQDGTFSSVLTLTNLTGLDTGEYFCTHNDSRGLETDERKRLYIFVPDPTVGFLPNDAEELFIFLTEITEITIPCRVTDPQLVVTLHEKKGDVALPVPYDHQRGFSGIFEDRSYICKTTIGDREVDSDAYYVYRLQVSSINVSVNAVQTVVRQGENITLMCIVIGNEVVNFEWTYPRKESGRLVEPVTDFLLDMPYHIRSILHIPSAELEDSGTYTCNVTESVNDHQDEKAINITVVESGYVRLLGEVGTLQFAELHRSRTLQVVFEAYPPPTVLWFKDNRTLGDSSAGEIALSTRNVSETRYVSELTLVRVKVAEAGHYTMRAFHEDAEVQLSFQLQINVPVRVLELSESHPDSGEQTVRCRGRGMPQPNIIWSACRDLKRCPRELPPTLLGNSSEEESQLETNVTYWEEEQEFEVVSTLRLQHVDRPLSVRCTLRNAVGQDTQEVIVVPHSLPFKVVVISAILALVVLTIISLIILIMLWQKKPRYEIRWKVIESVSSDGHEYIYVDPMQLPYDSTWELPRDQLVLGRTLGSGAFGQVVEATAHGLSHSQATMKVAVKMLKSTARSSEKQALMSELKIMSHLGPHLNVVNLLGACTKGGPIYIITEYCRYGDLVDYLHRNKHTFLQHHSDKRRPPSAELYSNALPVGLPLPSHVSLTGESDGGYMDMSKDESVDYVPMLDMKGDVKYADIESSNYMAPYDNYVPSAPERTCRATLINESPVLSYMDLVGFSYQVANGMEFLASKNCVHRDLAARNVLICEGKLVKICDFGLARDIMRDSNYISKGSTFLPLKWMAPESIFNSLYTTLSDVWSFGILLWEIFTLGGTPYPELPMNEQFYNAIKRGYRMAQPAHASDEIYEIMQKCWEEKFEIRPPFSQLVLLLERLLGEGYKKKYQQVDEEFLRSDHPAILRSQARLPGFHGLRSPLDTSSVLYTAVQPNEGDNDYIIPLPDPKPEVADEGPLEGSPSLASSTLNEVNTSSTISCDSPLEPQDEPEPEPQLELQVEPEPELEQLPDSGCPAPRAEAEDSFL

BaF3 [3] = assay: Antitumor activity against mouse BA/F3 cells expressing Kit exon 11 deletion (557 to 558 residues) and D816H mutant (unknown origin) allografted in CB17 SCID mouse assessed as inhibition of tumor growth at 300 mg/kg, po qd measured on last day of dosing; format: functional; conditions: read-out: TGI
Procedure, shortened: (§1)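 Ba/F3 cells bearing the KIT exon 11 del/D816H or exon 11 del/V654A mutation were grown as allografts in mice. Compounds were given p.o. once (QD) or twice daily (BD), and vehicle was given BD p.o. Tumor growth inhibition and regression (%) were taken on the last day of dosing. p-values were calculated relative to vehicle.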

BaF3 [4] = assay: Antitumor activity against mouse BA/F3 cells expressing Kit exon 11 deletion (557 to 558 residues) and V654 mutant (unknown origin) allografted in CB17 SCID mouse assessed as inhibition of tumor growth at 300 mg/kg, po qd measured on last day of dosing; format: functional; conditions: read-out: TGI; procedure, shortened: as §1
BaF3 [5] = assay: Antitumor activity against mouse BA/F3 cells expressing Kit exon 11 deletion (557 to 558 residues) and D816H mutant (unknown origin) allografted in CB17 SCID mouse assessed as tumor regression at 300 mg/kg, po qd measured on last day of dosing; format: functional; procedure, shortened: as §1
BaF3 [6] = assay: Antitumor activity against mouse BA/F3 cells expressing Kit exon 11 deletion (557 to 558 residues) and V654 mutant (unknown origin) allografted in CB17 SCID mouse assessed as tumor regression at 300 mg/kg, po qd measured on last day of dosing; format: functional; procedure, shortened: as §1
[7] = test system: Mast/stem cell growth factor receptor Kit (Homo sapiens), P10721 [UNDEFINED MUTATION]
Chain of Mast/stem cell growth factor receptor Kit (Homo sapiens), P10721 [UNDEFINED MUTATION] (P10721 whole entry, looked up, stated change not applied): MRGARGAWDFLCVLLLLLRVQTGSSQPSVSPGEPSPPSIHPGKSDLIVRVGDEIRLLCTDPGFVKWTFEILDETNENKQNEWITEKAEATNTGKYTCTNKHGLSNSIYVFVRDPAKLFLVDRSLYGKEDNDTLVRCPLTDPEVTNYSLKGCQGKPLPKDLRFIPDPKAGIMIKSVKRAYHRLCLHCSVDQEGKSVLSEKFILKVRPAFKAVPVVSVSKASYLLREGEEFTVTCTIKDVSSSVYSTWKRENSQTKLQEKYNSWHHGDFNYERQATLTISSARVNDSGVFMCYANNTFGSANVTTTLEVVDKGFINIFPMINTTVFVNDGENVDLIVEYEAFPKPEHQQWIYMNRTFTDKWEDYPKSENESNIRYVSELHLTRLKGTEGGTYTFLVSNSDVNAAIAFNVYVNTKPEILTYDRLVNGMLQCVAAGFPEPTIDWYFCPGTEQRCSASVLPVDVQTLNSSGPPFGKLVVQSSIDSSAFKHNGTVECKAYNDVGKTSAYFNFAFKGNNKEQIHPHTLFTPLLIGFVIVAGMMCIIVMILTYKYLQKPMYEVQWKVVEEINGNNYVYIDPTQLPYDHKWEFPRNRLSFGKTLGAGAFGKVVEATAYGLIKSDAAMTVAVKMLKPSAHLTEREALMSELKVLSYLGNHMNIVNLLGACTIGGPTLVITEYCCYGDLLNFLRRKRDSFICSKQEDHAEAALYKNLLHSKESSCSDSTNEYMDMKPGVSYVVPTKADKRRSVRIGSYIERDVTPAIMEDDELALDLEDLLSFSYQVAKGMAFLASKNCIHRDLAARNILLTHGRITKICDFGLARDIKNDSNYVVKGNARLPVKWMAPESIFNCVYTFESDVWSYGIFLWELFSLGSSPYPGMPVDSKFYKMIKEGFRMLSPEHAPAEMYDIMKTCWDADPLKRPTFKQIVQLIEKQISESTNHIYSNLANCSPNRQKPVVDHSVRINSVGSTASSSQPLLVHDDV

[8] = molecular target: Mast/stem cell growth factor receptor Kit (Homo sapiens) (UniProt P10721)
Chain of Mast/stem cell growth factor receptor Kit (Homo sapiens) (P10721 whole entry): as the sequence (P10721 whole entry, looked up, stated change not applied) above

[9] = molecular target: Mast/stem cell growth factor receptor Kit (Homo sapiens) (UniProt P10721); remark: listed apart in the source
[10] = molecular target: Mast/stem cell growth factor receptor Kit (Homo sapiens) (UniProt P10721); remark: listed apart in the source
[11] = molecular target: Mast/stem cell growth factor receptor Kit (Homo sapiens) (UniProt P10721); remark: listed apart in the source
[12] = test system: Mast/stem cell growth factor receptor Kit (Homo sapiens), P10721 [UNDEFINED MUTATION]; remark: listed apart in the source
[13] = test system: Mast/stem cell growth factor receptor Kit (Homo sapiens), P10721 [UNDEFINED MUTATION]; remark: listed apart in the source
[14] = test system: Mast/stem cell growth factor receptor Kit (Homo sapiens), P10721 [UNDEFINED MUTATION]; remark: listed apart in the source
[15] = test system: Mast/stem cell growth factor receptor Kit (Homo sapiens), P10721 [V560D]
Chain of Mast/stem cell growth factor receptor Kit (Homo sapiens), P10721 [V560D] (P10721 whole entry V560D): as the sequence (P10721 whole entry, looked up, stated change not applied) above, with V560D counted along it

[16] = test system: Mast/stem cell growth factor receptor Kit (Homo sapiens), P10721 [V560D,D816H]
Chain of Mast/stem cell growth factor receptor Kit (Homo sapiens), P10721 [V560D,D816H] (P10721 whole entry V560D/D816H): as the sequence (P10721 whole entry, looked up, stated change not applied) above, with V560D, D816H counted along it

[17] = test system: Platelet-derived growth factor receptor alpha (Homo sapiens), P16234 [V561D,D842V]
Chain of Platelet-derived growth factor receptor alpha (Homo sapiens), P16234 [V561D,D842V] (P16234 whole entry V561D/D842V, the tested form may be a part): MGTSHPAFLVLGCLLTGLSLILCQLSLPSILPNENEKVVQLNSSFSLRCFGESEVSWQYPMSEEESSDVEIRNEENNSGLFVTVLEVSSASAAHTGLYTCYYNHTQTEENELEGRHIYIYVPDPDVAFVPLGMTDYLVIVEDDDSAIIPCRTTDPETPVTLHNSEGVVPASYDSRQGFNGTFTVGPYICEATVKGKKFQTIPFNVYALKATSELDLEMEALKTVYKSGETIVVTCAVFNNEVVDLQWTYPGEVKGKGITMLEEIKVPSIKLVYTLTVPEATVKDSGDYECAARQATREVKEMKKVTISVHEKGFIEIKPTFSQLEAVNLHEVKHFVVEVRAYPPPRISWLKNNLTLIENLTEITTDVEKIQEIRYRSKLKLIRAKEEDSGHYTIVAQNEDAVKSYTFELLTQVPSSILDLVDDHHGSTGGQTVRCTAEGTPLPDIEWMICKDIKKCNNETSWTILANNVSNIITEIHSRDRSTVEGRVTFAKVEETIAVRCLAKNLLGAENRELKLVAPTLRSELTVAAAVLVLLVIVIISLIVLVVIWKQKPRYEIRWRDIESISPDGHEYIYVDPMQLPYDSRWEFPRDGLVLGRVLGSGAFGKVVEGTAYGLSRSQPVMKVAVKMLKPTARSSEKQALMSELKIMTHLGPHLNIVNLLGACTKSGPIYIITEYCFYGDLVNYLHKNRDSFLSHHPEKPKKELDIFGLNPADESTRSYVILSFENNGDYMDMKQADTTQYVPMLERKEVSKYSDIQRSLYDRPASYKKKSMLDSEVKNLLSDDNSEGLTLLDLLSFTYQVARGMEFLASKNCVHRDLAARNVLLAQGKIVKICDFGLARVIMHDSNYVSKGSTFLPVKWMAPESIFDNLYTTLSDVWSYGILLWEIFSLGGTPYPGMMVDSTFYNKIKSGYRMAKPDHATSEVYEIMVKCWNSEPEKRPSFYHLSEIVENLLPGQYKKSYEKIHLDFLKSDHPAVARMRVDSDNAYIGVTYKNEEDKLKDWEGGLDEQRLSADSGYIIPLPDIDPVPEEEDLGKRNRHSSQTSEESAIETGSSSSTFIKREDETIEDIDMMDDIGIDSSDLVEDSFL

BaF3 [18] = assay: Antitumor activity against mouse BA/F3 cells expressing Kit exon 11 deletion (557 to 558 residues) and V654 mutant (unknown origin) allografted in CB17 SCID mouse assessed as inhibition of tumor growth at 80 mg/kg, po qd measured on last day of dosing; format: functional; conditions: read-out: TGI; procedure, shortened: as §1
BaF3 [19] = assay: Antitumor activity against mouse BA/F3 cells expressing Kit exon 11 deletion (557 to 558 residues) and V654 mutant (unknown origin) allografted in CB17 SCID mouse assessed as tumor regression at 80 mg/kg, po qd measured on last day of dosing; format: functional; procedure, shortened: as §1
[20] = test system: Mast/stem cell growth factor receptor Kit (Homo sapiens), P10721 [UNDEFINED MUTATION]; remark: listed apart in the source
[21] = molecular target: Platelet-derived growth factor receptor alpha (Homo sapiens) (UniProt P16234)
Chain of Platelet-derived growth factor receptor alpha (Homo sapiens) (P16234 whole entry): as the sequence (P16234 whole entry V561D/D842V, the tested form may be a part) above, with D561V, V842D counted along it

Row | Structure (SMILES) | GI50 at 72 h [1] [µM] | GI50 [2] [µM] | GI50 [7] [µM] | GI50 [9] [µM] | GI50 [11] [µM] | GI50 [12] [µM] | GI50 [13] [µM] | GI50 [16] [µM] | GI50 [17] [µM] | further results
1 | Cc1ccc(NC(=O)c2ccc(CN3CCN(C)CC3)cc2)cc1Nc1nccc(-c2cccnc2)n1 [IMATINIB] | > 10 | 0.102 | 0.535 to 0.537 | 3.95 | 0.017 | 0.216 | 0.669 | 1.19 | 0.567 | inhibition in vivo at 300 mg/kg (BaF3 [3]): 43%; inhibition in vivo at 300 mg/kg (BaF3 [4]): 34%; Activity (BaF3 [5]): 0%; Activity (BaF3 [6]): 0%; GI50 [8]: 0.192 µM; GI50 [10]: 2.75 µM; GI50 [14]: 0.312 µM; GI50 [15]: 0.07 µM
2 | CCN(CC)CCNC(=O)c1c(C)[nH]c(/C=C2\C(=O)Nc3ccc(F)cc32)c1C [SUNITINIB] | 4.79 | 0.114 | 0.398 to 0.4 | 0.012 | 0.004 | 0.214 | 0.782 | 0.696 | 0.631 | inhibition in vivo at 80 mg/kg (BaF3 [18]): > 100%; Activity (BaF3 [19]): 87%; GI50 [20]: 0.271 µM; GI50 [21]: 0.03 µM
